The source made the active and inactive calls. No cut-off for these calls is given here.

Experiment [1] concerns COLO 205. Description: Cytotoxicity against human COLO205 cells after 24 hrs by MTT assay. It is filed as functional, cell-based. Particulars: COLO 205, 24 h. In outline:
(§1)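 A549 lung adenocarcinoma, Colo-205 colon and MCF-7 breast carcinoma cells were exposed to compounds at 1 to 64 µM for 24 h. Viability was read by MTT assay, and IC50 values were derived from it.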

The subject of experiment [2] is MCF-10A. The experiment can be described thus: Cytotoxicity against human MCF10A cells after 24 hrs by MTT assay. It is filed as cell-based.
Experiment [3] relates to A549. The experiment can be described thus: Cytotoxicity against human A549 cells after 24 hrs by MTT assay. It counts as functional, cell-based. Particulars: A549, 24 h. The procedure, abridged:
as §1

Experiment [4] deals with MCF7. The experiment can be described thus: Cytotoxicity against human MCF7 cells after 24 hrs by MTT assay. It counts as functional, cell-based. Particulars: MCF7, 24 h. In outline: as §1
The test system of experiment [5] is COLO 205. Description: Induction of apoptosis in human COLO205 cells assessed as accumulation at G0 phase at 8 uM after 24 hrs by FACS analysis (reference value: 2.28%). It is filed as functional. The procedure, abridged: (§2)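 Colo-205 human colon cancer cells were exposed to 8 or 16 µM for 24 h alongside untreated controls. They were then analysed by flow cytometry (FACS) for cell-cycle distribution as percent of cells in G0, G1, S and G2/M. The G0 population was taken as apoptotic cells.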

Experiment [6] has as its system COLO 205. The experiment can be described thus: Induction of apoptosis in human COLO205 cells assessed as accumulation at G0 phase at 16 uM after 24 hrs by FACS analysis (reference value: 2.28%). It counts as functional. The procedure, abridged:
as §2

Experiment [7] concerns COLO 205. Description: Cell cycle arrest in human COLO205 cells assessed as accumulation at G1 phase at 8 uM after 24 hrs by FACS analysis (reference value: 71.02 +/- 1.00%). It is filed as functional. In outline: as §2
The subject of experiment [8] is COLO 205. Description: Cell cycle arrest in human COLO205 cells assessed as accumulation at G1 phase at 16 uM after 24 hrs by FACS analysis (reference value: 71.02 +/- 1.00%). It is filed as functional. The procedure, abridged: as §2
The test system of experiment [9] is COLO 205. Description: Cell cycle arrest in human COLO205 cells assessed as accumulation at S phase at 8 uM after 24 hrs by FACS analysis (reference value: 3.56 +/- 0.40%). It is filed as functional. In outline:
as §2

In experiment [10] the test system is COLO 205. Description: Cell cycle arrest in human COLO205 cells assessed as accumulation at S phase at 16 uM after 24 hrs by FACS analysis (reference value: 3.56 +/- 0.40%). It counts as functional. The procedure, abridged:
as §2

Experiment [11] deals with COLO 205. The experiment can be described thus: Cell cycle arrest in human COLO205 cells assessed as accumulation at G2/M phase at 8 uM after 24 hrs by FACS analysis (reference value: 23.09 +/- 1.01%). It is filed as functional. The procedure, abridged:
as §2

Experiment [12] has as its system COLO 205. Description: Cell cycle arrest in human COLO205 cells assessed as accumulation at G2/M phase at 16 uM after 24 hrs by FACS analysis (reference value: 23.09 +/- 1.01%). It is filed as functional. The procedure, abridged:
as §2

For experiment [13], the system named is COLO 205. Description: Induction of apoptosis in human COLO205 cells assessed as increase in caspase 3 expression at 8 uM after 24 hrs by Western blot analysis. It counts as functional, cell-based. The procedure, abridged:
(§3)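 Colo-205 cells were treated at 8 or 16 µM for 24 h and lysed. Western blots of the lysates were probed with antibodies to procaspase-8, procaspase-9, active caspase-3 and cleaved (active) PARP.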

The subject of experiment [14] is COLO 205. The experiment can be described thus: Induction of apoptosis in human COLO205 cells assessed as increase in PARP expression at 8 uM after 24 hrs by Western blot analysis. It is filed as functional, cell-based. The procedure, abridged:
as §3

In experiment [15] the test system is COLO 205. Description: Induction of apoptosis in human COLO205 cells assessed as degradation of procaspase 8 at 8 uM after 24 hrs by Western blot analysis. It counts as functional, cell-based. The procedure, abridged: as §3
Experiment [16] deals with COLO 205. Description: Induction of apoptosis in human COLO205 cells assessed as degradation of procaspase 9 at 8 uM after 24 hrs by Western blot analysis. It is filed as functional, cell-based. The procedure, abridged: as §3

Regarding `Fc1ccc(-n2cc(COc3ccccc3-c3nc4ccccc4s3)nn2)cc1`, the IC50 in experiment [1] worked out at 18.9 µM; in experiment [2], 33.3 µM; in [3], 23.3 µM; in [4], 26.2 µM.
For `Fc1ccccc1-c1cc(COc2ccccc2-c2nc3ccccc3s2)on1` the same measures were 18.3 µM, 42.5 µM, 22.5 µM and 23.9 µM.
For the compound `FC(F)(F)C(F)(F)C(F)(F)C(F)(F)C(F)(F)C(F)(F)CCn1cc(COc2ccccc2-c2nc3ccccc3s2)nn1`, the IC50 amounted to 14.2 µM in [1], 35.1 µM in experiment [2], 15.1 µM in experiment [3] and 19.8 µM in [4]. For the same compound, the Activity in experiment [5] is given as 2.72%; in [6], 11.91%; in experiment [7] it was 73.66%; in [8], 61.36%; in experiment [9], 3.09%; in [10] it was 4.42%. Further, the Activity in experiment [11] is given as 20.53%; in [12] it was 22.3%.
For the compound `FC(F)(F)Oc1ccc(-c2cc(COc3ccccc3-c3nc4ccccc4s3)on2)cc1`, the IC50 in experiment [1] was 19.9 µM; in experiment [2], 43.9 µM; in [3], 23.9 µM; in experiment [4], 26.6 µM.
For `COc1cc(-c2cc(COc3ccccc3-c3nc4ccccc4s3)on2)cc(OC)c1OC`, the IC50 in experiment [1] is 17.5 µM; in [2], 42.9 µM; in experiment [3], 22.9 µM; in experiment [4] it was 25.6 µM.
The corresponding values for `c1ccc(-n2cc(COc3ccccc3-c3nc4ccccc4s3)nn2)cc1` are 16.6 µM, 36.4 µM, 16.4 µM and 26.2 µM.
Regarding `FC(F)(F)C(F)(F)C(F)(F)C(F)(F)C(F)(F)C(F)(F)C(F)(F)C(F)(F)CCn1cc(COc2ccccc2-c2nc3ccccc3s2)nn1`, the IC50 in experiment [1] amounted to 12.2 µM; in experiment [2], 33.1 µM; in [3], 13.1 µM; in experiment [4] it was 19.2 µM. Further, the Activity stood at 3.3% in experiment [5]; 34.45% in [6]; 72% in experiment [7]; 46.57% in experiment [8]; 4.43% in experiment [9]; 3.79% in [10]. Besides, the Activity in [11] was determined as 20.22%; in experiment [12] it was 15.18%.
On to `Fc1ccc(-n2cc(COc3ccccc3-c3nc4ccccc4s3)nn2)cc1Cl`, for which the IC50 in [1] turned out to be 14.4 µM; in experiment [2], 26.3 µM; in [3] it was 16.3 µM; in experiment [4], 27.3 µM.
On to `Brc1ccc(-c2cc(COc3ccccc3-c3nc4ccccc4s3)on2)cc1`, for which the IC50 came out at 16.4 µM in experiment [1], 29.2 µM in experiment [2], 19.2 µM in [3] and 20 µM in experiment [4].
The corresponding values for `COc1ccc(-c2cc(COc3ccccc3-c3nc4ccccc4s3)on2)cc1` are 20.7 µM, 34.1 µM, 24.1 µM and 22.1 µM.
The corresponding values for `Cc1ccc(-c2cc(COc3ccccc3-c3nc4ccccc4s3)on2)cc1` are 14.2 µM, 26.4 µM, 16.4 µM and 27.5 µM.
Regarding `FC(F)(F)c1cccc(-n2cc(COc3ccccc3-c3nc4ccccc4s3)nn2)c1`, the half-maximal inhibitory concentration (IC50) in [1] amounted to 10.8 µM; in experiment [2], 31.1 µM; in [3], 11.1 µM; in experiment [4], 18.9 µM. In addition, the Activity in experiment [5] is listed as 4.02%; in [6] it was 40.7%; in experiment [7] it was 70.91%; in experiment [8] it was 45.77%; in experiment [9] it was 3.37%; in [10] it was 2.68%. Moreover, the results for the Activity in experiment [11] and in [12] were 21.68% and 10.67%, respectively. Also, the result in [13], in experiment [14], in experiment [15] and in experiment [16] was Active.
Consider `COc1ccc(-c2nc3cc(F)ccc3s2)cc1OC`, for which the IC50 in experiment [1] was found to be 13.9 µM; in experiment [2], 25.2 µM; in experiment [3], 15.9 µM; in [4], 20.2 µM. Also, the Activity came out at 4.15% in [5]; 27.17% in experiment [6]; 70.04% in experiment [7]; 52.82% in experiment [8]; 3.21% in [9]; 4.31% in experiment [10]. For the same compound, the Activity in [11] came to 22.5%; in experiment [12], 15.6%.
Take `Clc1ccc(-c2cc(COc3ccccc3-c3nc4ccccc4s3)on2)cc1`: the IC50 in experiment [1] worked out at 16.4 µM; in experiment [2], 38.8 µM; in [3], 18.8 µM; in experiment [4], 23.8 µM.
